Laboratory results: ChEMBL document CHEMBL1124374, “Enkephalinase inhibitors. 1. 2,4-Dibenzylglutaric acid derivatives” (J Med Chem, 1989)
pIC50: −log10 of the molar value. Activity calls are given as the source filed them.

Tests used:
Neprilysin [1] = target: T1, Neprilysin (Rattus norvegicus, UniProt P07861); assay: Inhibition of enkephalinase activity in synaptic membranes prepared from rat striatum; assay type: cell membranes
T1 sequence (P07861 whole entry): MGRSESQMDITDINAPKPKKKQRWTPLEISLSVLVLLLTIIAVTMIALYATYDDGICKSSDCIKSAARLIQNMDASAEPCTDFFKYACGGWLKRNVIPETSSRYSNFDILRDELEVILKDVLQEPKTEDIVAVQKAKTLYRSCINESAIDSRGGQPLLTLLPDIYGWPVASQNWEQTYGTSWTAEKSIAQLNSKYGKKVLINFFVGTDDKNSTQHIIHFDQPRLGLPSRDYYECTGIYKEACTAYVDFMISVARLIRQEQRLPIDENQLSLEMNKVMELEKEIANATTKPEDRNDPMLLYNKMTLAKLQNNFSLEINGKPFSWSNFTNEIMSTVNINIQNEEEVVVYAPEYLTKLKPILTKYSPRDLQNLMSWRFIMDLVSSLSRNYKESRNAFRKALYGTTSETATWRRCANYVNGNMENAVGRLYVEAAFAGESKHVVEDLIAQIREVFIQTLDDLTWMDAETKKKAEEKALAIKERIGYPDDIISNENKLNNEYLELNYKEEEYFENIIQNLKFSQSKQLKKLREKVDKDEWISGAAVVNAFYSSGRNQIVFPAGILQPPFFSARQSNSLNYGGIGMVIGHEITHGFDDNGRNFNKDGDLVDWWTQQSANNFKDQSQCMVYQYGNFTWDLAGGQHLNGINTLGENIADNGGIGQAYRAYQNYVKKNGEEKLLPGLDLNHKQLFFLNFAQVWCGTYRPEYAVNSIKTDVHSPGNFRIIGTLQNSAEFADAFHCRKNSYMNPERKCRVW

Mus musculus [2] = assay: Tail-flick latency observed in CF-1 mice after the administration (30 mg/kg) followed by icv administration of DAEM ([D-Ala2,Met5]enkephalin); assay type: functional
Outline: (§1)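 Male CF-1 mice (20–22 g) given test agent or vehicle sc, followed immediately by icv DAEM (1 μg) or vehicle. Tail-flick latency measured 30 min later, cutoff 10 s, n = 10.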

Mus musculus [3] = assay: Hot-plate jump-latency activity in mouse 15 minutes after subcutaneous administration; assay type: functional; settings: sc, 0.25 h, read-out: MED
Outline: (§2)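 Male CF1 mice (18–23 g) dosed icv or sc; 15 min later placed singly on a copper hot plate held at 55 °C. Latency to jump recorded, cutoff 240 s. MED = minimum effective dose. ED200 = dose doubling jump latency.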

Neprilysin [4] = target: T2, Neprilysin (Oryctolagus cuniculus, UniProt P08049); assay: (§3) Inhibition of enkephalinase activity in membranes prepared from rabbit
T2 sequence (P08049 whole entry): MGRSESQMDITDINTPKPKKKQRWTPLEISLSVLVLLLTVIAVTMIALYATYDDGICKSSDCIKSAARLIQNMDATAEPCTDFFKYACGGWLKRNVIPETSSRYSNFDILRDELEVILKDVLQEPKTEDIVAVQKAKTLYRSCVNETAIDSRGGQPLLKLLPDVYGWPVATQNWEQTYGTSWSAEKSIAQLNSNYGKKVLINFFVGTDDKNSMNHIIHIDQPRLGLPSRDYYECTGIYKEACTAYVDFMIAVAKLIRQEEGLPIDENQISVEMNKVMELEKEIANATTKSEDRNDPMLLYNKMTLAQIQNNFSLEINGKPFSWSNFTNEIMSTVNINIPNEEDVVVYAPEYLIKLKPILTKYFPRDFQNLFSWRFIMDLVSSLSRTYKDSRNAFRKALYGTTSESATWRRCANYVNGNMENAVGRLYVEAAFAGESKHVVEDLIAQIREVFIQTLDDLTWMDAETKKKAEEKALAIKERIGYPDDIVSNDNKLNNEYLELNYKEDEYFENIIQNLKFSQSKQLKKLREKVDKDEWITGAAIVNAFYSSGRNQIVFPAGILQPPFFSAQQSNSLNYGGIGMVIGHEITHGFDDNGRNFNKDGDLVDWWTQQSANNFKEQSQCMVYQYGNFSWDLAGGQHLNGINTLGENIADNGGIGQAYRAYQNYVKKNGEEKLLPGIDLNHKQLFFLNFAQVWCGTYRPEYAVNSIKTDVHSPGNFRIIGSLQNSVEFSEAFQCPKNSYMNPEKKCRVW

Mus musculus [5] = assay: Doubling of hotplate jump-latency activity in mouse after intra cerebro ventricular administration of the compound; assay type: functional; outline: as §2
Mus musculus [6] = assay: Tail-flick latency observed in CF-1 mice after the administration (30 mg/kg) followed by icv administration of DAEM ([D-Ala2,Met5]enkephalin); IA is Inactive; assay type: functional, organism-based; outline: as §1
[7] = target: T3, Aminopeptidase N (Sus scrofa) (UniProt P15145); assay: Inhibition of aminopeptidase; IA is inactive
T3 sequence (whole entry): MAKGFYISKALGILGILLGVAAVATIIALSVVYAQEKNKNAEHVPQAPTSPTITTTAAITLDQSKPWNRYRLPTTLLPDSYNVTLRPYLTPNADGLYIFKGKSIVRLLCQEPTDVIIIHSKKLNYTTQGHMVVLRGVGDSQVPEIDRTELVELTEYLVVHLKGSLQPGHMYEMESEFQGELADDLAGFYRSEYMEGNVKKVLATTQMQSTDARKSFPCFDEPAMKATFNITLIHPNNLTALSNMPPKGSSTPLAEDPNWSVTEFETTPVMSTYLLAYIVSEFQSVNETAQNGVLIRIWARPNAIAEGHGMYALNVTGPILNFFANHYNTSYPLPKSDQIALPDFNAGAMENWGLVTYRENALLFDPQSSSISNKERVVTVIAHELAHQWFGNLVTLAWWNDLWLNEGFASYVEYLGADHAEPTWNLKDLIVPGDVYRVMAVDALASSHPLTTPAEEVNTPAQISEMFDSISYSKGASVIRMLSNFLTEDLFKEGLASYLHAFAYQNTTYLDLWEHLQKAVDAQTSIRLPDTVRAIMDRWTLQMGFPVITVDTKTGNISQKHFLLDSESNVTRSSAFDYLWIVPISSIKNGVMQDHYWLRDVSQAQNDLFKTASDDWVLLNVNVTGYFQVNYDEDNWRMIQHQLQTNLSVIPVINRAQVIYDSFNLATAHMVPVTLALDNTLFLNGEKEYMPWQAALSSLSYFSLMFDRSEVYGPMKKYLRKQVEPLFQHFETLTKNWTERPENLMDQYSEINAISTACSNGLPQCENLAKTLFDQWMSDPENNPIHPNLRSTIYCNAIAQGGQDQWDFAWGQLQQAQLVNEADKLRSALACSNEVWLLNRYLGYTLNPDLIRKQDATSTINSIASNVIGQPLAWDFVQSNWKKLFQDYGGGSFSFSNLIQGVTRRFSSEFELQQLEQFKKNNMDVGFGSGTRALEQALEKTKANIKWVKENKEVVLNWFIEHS
Outline: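 Kidney cortex membranes (75 μg protein) incubated 15 min at 37 °C in 50 mM Tris, pH 7.4, with 0.8 mM L-leucine p-nitroanilide (final). Reaction stopped with TCA, tubes centrifuged, p-nitroaniline read as OD at 410 nm.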

Neprilysin [8] = target: T2, Neprilysin; assay: as §3; remark: listed apart in the source
Outline: (§4)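 Rabbit protease 24.11 (15 ng protein) incubated 10 min at 37 °C with [Tyr-3H]Leu-enkephalin plus unlabeled Leu-enkephalin (1 μM final) in 50 mM Tris-HCl, pH 6.5. Stopped with TFA. Tyr-Gly-Gly product separated from substrate by C4 reverse-phase HPLC (isocratic, 0.09% TFA/acetonitrile). Fractions counted by scintillation.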

Mus musculus [9] = assay: Stretching activity in male CF-1 mice, after the intra peritoneal administration of acetic acid and subcutaneous administration of compound; assay type: functional
Outline: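 Male CF-1 mice (18–22 g), twelve per dose of agent or vehicle, dosed sc 15 min before ip 3% aqueous acetic acid at 10 mL/kg. Five minutes after irritant, stretching episodes counted over 10 min. ED50 derived from these counts.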

Mus musculus [10] = assay: Doubling of hotplate jump-latency activity in mouse after subcutaneous administration is determined; assay type: functional; outline: as §2
[11] = target: Mu-type opioid receptor (Mus musculus) (UniProt P42866); assay: Ability to displace tritium-labeled naloxone at opioid receptor, at 10 uM concentration
Opioid receptor = assay: Ability to displace tritium-labeled naloxone at opiate receptors, at 10 uM concentration
Neprilysin [12] = target: T2, Neprilysin; assay: Inhibitory activity against Enkephalinase from rabbit using method 2 is determined.; outline: as §4

Sequence of Mu-type opioid receptor (Mus musculus) (P42866 whole entry): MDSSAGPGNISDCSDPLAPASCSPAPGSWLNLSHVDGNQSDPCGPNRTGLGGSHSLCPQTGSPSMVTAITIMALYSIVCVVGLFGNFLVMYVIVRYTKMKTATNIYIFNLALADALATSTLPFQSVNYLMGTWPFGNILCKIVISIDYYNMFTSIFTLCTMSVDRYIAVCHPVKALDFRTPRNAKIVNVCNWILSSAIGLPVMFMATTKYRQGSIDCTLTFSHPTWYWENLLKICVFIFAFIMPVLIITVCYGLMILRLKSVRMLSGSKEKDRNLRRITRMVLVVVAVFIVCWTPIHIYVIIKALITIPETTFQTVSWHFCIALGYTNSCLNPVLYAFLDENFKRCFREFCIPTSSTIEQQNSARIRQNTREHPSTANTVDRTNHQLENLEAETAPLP

O=C(O)C(COCc1ccccc1)NC(=O)[C@H](Cc1ccccc1)C[C@@H](Cc1ccccc1)C(=O)O (stereo partly drawn)
pIC50 (Neprilysin [1]): 8.22

CC1(C)O[C@H]2[C@H](COC(=O)CCNC(=O)[C@H](Cc3ccccc3)C[C@@H](Cc3ccccc3)C(=O)O)OC(=O)[C@H]2O1
Reaction time (Mus musculus [2]): 9.8 s | minimal effective dose (Mus musculus [3]): > 30 mg/kg

O=C(O)C(Cc1ccccc1)NC(=O)[C@H](Cc1ccccc1)C[C@@H](Cc1ccccc1)C(=O)O (stereo partly drawn)
pIC50 (Neprilysin [1]): 7.54

O=C(O)CCC(=O)NC(Cc1ccccc1)C[C@@H](Cc1ccccc1)C(=O)O (stereo partly drawn)
pIC50 (Neprilysin [4]): 8.70

O=C(O)CCNC(=O)C(Cc1ccccc1)CC(Cc1ccccc1)C(=O)O (stereo not drawn)
pIC50 (Neprilysin [1]): 7.74

O=C(O)C(CSCc1ccccc1)NC(=O)[C@H](Cc1ccccc1)C[C@@H](Cc1ccccc1)C(=O)O (stereo partly drawn)
pIC50 (Neprilysin [1]): 8.40

CCOC(=O)C(Cc1ccccc1)CC(Cc1ccccc1)C(=O)NCCC(=O)O (stereo not drawn)
pIC50 (Neprilysin [1]): < 6.00 | ED200 (Mus musculus [5]): 16 µg | minimal effective dose (Mus musculus [3]): > 100 mg/kg | Reaction time (Mus musculus [6]): inactive

O=C(O)c1ccc(NC(=O)[C@@H](Cc2ccccc2)C[C@H](Cc2ccccc2)C(=O)O)cc1
pIC50 (Neprilysin [1]): 6.10

COc1cc(CNC(=O)C(CS)Cc2ccccc2)ccc1O (stereo not drawn)
inhibition [7]: inactive | pIC50 (Neprilysin [8]): 8.05 | ED50 (Mus musculus [9]; sc): 5.5 mg/kg | ED200 (Mus musculus [10]): 6 mg/kg | inhibition [11]: 30%

O=C(O)C(Cc1ccccc1)CC(Cc1ccccc1)C(=O)NCCCO (stereo not drawn)
pIC50 (Neprilysin [1]): 6.00

CC1(C)O[C@@H]2O[C@@H](COC(=O)CCNC(=O)[C@H](Cc3ccccc3)C[C@@H](Cc3ccccc3)C(=O)[O-])[C@H]3OC(C)(C)O[C@H]3[C@@H]2O1.[Na+]
Reaction time (Mus musculus [2]): 8.1 s | minimal effective dose (Mus musculus [3]): > 30 mg/kg

O=C(O)CCCC(=O)NC(Cc1ccccc1)CC(Cc1ccccc1)C(=O)O (stereo not drawn)
pIC50 (Neprilysin [4]): 7.92

O=C(NCc1ccc(O)c(O)c1)C(CS)Cc1ccccc1 (stereo not drawn)
pIC50 (Neprilysin [1]): 7.92 | ED50 (Mus musculus [9]): 5 mg/kg | ED200 (Mus musculus [10]): 15 mg/kg | inhibition (Opioid receptor): 15%

O=C(O)CCNC(=O)[C@H](Cc1ccccc1)C[C@@H](Cc1ccccc1)C(=O)O
pIC50 (Neprilysin [12]): 8.30 | pIC50 (Neprilysin [1]): 8.10 | ED200 (Mus musculus [5]): 15 µg | Reaction time (Mus musculus [2]): 8.6 s | minimal effective dose (Mus musculus [3]): > 30 mg/kg

O=C(O)CCNC(=O)C(CCc1ccccc1)CC(CCc1ccccc1)C(=O)O (stereo not drawn)
pIC50 (Neprilysin [1]): 6.00

O=C(O)C(Cc1c[nH]c2ccccc12)NC(=O)[C@H](Cc1ccccc1)C[C@@H](Cc1ccccc1)C(=O)O (stereo partly drawn)
pIC50 (Neprilysin [1]): 7.13

O=C(O)c1cccc(NC(=O)[C@@H](Cc2ccccc2)C[C@H](Cc2ccccc2)C(=O)O)c1
pIC50 (Neprilysin [1]): 7.05
